Experimental data: ChEMBL document CHEMBL2331456, “Isobutylhydroxyamides from the pericarp of Nepalese Zanthoxylum armatum inhibit NF1-defective tumor cell line growth” (J Nat Prod, 2013)
The source made the active and inactive calls. No cut-off for these calls is given here.

Key:
[1] = Growth inhibition of mouse Nf1-/-;Trp53-/- KR158 cells assessed as green luminescence at 2 ug/ml after 2 days; type: functional; settings: KR158, 48 h, read-out: GI
Outline: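 KR158 Nf1−/−;Trp53−/− astrocytoma cells carry a human E2F1-promoter luciferase that gives green luminescence only in actively dividing cells. Cells were seeded at 1000 cells/well, and compounds were added after ≥4 h attachment. Green luminescence was read with ChromoGlo reagent after 2 d. Growth inhibition compares treated cells with vehicle-treated cells, both in growth media.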

[2] = Cytotoxicity against mouse Nf1-/-;Trp53-/- KR158 cells assessed as cell viability at 2 ug/ml after 2 days by red luminescence assay relative to control; type: cell-based; settings: read-out: Activity
Outline: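 Nf1−/−;Trp53−/− KR158 mouse astrocytoma cells carry a CMV-promoter luciferase that gives red luminescence in all living cells. Cells were plated at 1000 cells/well and allowed to attach (≥4 h), then compounds were added. Luminescence was read with ChromoGlo reagent 2 d later. Loss of viability compares treated cells in growth media with […].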

NCI60 = test: Cytotoxicity against human NCI60 cells at 10 uM; type: functional, cell-based

Row | Structure (SMILES) | inhibition of growth at 2 µg/mL [1] [%] | viability at 48 h, 2 ug/ml [2] [%] | Activity (NCI60)
1 | C[C@H]1C=C[C@@H](/C=C/CC/C=C/C(=O)NCC(C)(C)O)OO1 [TIMURAMIDE B] | 13 | 65 | 
2 | CC(C)(O)CNC(=O)/C=C/CC/C=C\C=C\C(=O)O [TIMURAMIDE C] | 47 | 66 | inactive
3 | C[C@H](O)[C@H](O)/C=C/C=C\CC/C=C/C(=O)NCC(C)(C)O | 31 | 79 | 
4 | C/C=C/C=C/C=C/CC/C=C/C(=O)NCC(C)(C)O | 65 | 56 | 
5 | CC(O)/C=C/C=C/C(O)CC/C=C/C(=O)NCC(C)(C)O (stereo not drawn) | 41 | 67 | 
6 | C[C@H]1C=C[C@@H](/C=C\CC/C=C/C(=O)NCC(C)(C)O)OO1 [TIMURAMIDE A] | 38 | 97 | inactive
7 | CC(=O)/C=C/C=C/C(O)CC/C=C/C(=O)NCC(C)(C)O (stereo not drawn) | 52 | 75 | 
8 | CC(C)(O)CNC(=O)/C=C/CCC(=O)O [TIMURAMIDE D] | 42 | 70 | inactive
9 | C[C@@H](O)[C@H](O)/C=C/C=C\CC/C=C/C(=O)NCC(C)(C)O | 56 | 66 | 
10 | C/C=C/C=C/C=C\CC/C=C/C(=O)NCC(C)(C)O | 53 | 106 | 
